From ChEMBL document CHEMBL1136707, “From pure FPP to mixed FPP and CAAX competitive inhibitors of farnesyl protein transferase” (Bioorg Med Chem Lett, 2003)
One block for each compound: values may come before it.

Columns and labels:
[1] = target: Protein farnesyltransferase (Bos taurus, UniProt P29702+P49355); assay: In vitro inhibition of bovine Farnesyl transferase; assay type: protein-complex assay
Method in brief: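 Purified bovine FPTase, assayed as in ref 15, with dansyl-GCVLS peptide and FPP as substrates, both at […].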

[2] = target: T1, Protein farnesyltransferase (Bos taurus) (UniProt P29702+P49355); assay: Inhibition of FPTase at 100 nM using 5 uM FPP as substrate; assay type: protein-complex assay
Method in brief: (§1)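 FPP-dependence study using purified bovine FPTase. Dansyl-GCVLS peptide was held at a fixed level of […] while FPP concentration was varied. Inhibitor was tested at a single fixed concentration, and the read-out was percent inhibition of farnesylation.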

[3] = target: T1, Protein farnesyltransferase (Bos taurus); assay: Inhibition of FPTase at 100 nM using 10 uM Dansyl-GCVLS; assay type: protein-complex assay
Method in brief: (§2)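 Peptide-dependence study using purified bovine FPTase. Dansyl-GCVLS substrate concentration was varied with the inhibitor at a single fixed concentration, and activity was reported as percent enzyme inhibition.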

[4] = target: T1, Protein farnesyltransferase (Bos taurus); assay: Inhibition of FPTase at 100 nM using 20 uM Dansyl-GCVLS; assay type: protein-complex assay; method in brief: as §2
[5] = target: T1, Protein farnesyltransferase (Bos taurus); assay: Inhibition of FPTase at 100 nM using 20 uM FPP as substrate; assay type: protein-complex assay; method in brief: as §1
[6] = target: T1, Protein farnesyltransferase (Bos taurus); assay: Inhibition of FPTase at 100 nM using 10 uM FPP as substrate; assay type: protein-complex assay; method in brief: as §1
[7] = target: T1, Protein farnesyltransferase (Bos taurus); assay: Inhibition of FPTase at 100 nM using 2 uM FPP as substrate; assay type: protein-complex assay; method in brief: as §1
[8] = target: T1, Protein farnesyltransferase (Bos taurus); assay: Inhibition of FPTase at 100 nM using 5 uM Dansyl-GCVLS; assay type: protein-complex assay; method in brief: as §2
[9] = target: T1, Protein farnesyltransferase (Bos taurus); assay: Inhibition of FPTase at 100 nM using 0.5 uM Dansyl-GCVLS; assay type: protein-complex assay; method in brief: as §2
[10] = target: T1, Protein farnesyltransferase (Bos taurus); assay: Inhibition of FPTase at 100 nM using 2 uM Dansyl-GCVLS; assay type: protein-complex assay; method in brief: as §2
[11] = target: T1, Protein farnesyltransferase (Bos taurus); assay: Inhibition of FPTase at 100 nM using 0.5 uM FPP as substrate
[12] = target: T1, Protein farnesyltransferase (Bos taurus); assay: Inhibition of FPTase at 100 nM using 1 uM Dansyl-GCVLS; assay type: protein-complex assay; method in brief: as §2
[13] = target: Protein farnesyltransferase (Homo sapiens, UniProt P49354+P49356); assay: Inhibition of farnesylation of H-Ras in DLD-1 cells; assay type: functional, cell-based
[14] = target: T1, Protein farnesyltransferase (Bos taurus); assay: Inhibition of FPTase at 10 nM using 5 uM FPP as substrate; assay type: protein-complex assay; method in brief: as §1
[15] = target: T1, Protein farnesyltransferase (Bos taurus); assay: Inhibition of FPTase at 10 nM using 1 uM Dansyl-GCVLS; assay type: protein-complex assay; method in brief: as §2
[16] = target: T1, Protein farnesyltransferase (Bos taurus); assay: Inhibition of FPTase at 10 nM using 20 uM Dansyl-GCVLS; assay type: protein-complex assay; method in brief: as §2
[17] = target: T1, Protein farnesyltransferase (Bos taurus); assay: Inhibition of FPTase at 10 nM using 2 uM FPP as substrate; assay type: protein-complex assay; method in brief: as §1
[18] = target: T1, Protein farnesyltransferase (Bos taurus); assay: Inhibition of FPTase at 10 nM using 10 uM FPP as substrate; assay type: protein-complex assay; method in brief: as §1
[19] = target: T1, Protein farnesyltransferase (Bos taurus); assay: Inhibition of FPTase at 10 nM using 10 uM Dansyl-GCVLS; assay type: protein-complex assay; method in brief: as §2
[20] = target: T1, Protein farnesyltransferase (Bos taurus); assay: Inhibition of FPTase at 10 nM using 1 uM FPP as substrate; assay type: protein-complex assay; method in brief: as §1
[21] = target: T1, Protein farnesyltransferase (Bos taurus); assay: Inhibition of FPTase at 10 nM using 0.5 uM FPP as substrate; assay type: protein-complex assay; method in brief: as §1
[22] = target: T1, Protein farnesyltransferase (Bos taurus); assay: Inhibition of FPTase at 10 nM using 2 uM Dansyl-GCVLS; assay type: protein-complex assay; method in brief: as §2
[23] = target: T1, Protein farnesyltransferase (Bos taurus); assay: Inhibition of FPTase at 10 nM using 0.5 uM Dansyl-GCVLS; assay type: protein-complex assay; method in brief: as §2
[24] = target: T1, Protein farnesyltransferase (Bos taurus); assay: Inhibition of FPTase at 10 nM using 20 uM FPP as substrate; assay type: protein-complex assay; method in brief: as §1

Compound: CC(C)=CCC/C(C)=C/CC/C(C)=C/CC(C(=O)NCc1ccccc1)N(Cc1cncn1C)S(=O)(=O)c1ccccc1 (stereo not drawn)
IC50 [1]: 670 nM
IC50 [13]: 1000 nM

Compound: CC(C)=CCC/C(C)=C/CC/C(C)=C/CC(C(=O)N[C@@H](Cc1ccccc1)C(=O)O)N(Cc1cncn1C)S(=O)(=O)c1ccccc1 (stereo partly drawn)
IC50 [1]: 470 nM
IC50 [13]: 10000 nM

Compound: CC(C)=CCC/C(C)=C/CC/C(C)=C/CC(NCc1cncn1Cc1ccc(C#N)cc1)C(=O)N[C@@H](Cc1ccccc1)C(=O)O (stereo partly drawn)
IC50 [13]: 5000 nM

Compound: CC(C)=CCC/C(C)=C/CC/C(C)=C/CC1C(=O)N(Cc2ccccc2)C(=O)N1Cc1cncn1C (stereo not drawn)
IC50 [1]: 700 nM

Compound: CC(C)=CCC/C(C)=C/CC/C(C)=C/CC(NCc1cncn1Cc1ccc(C#N)cc1)C(=O)NCc1ccccc1 (stereo not drawn)
inhibition [14]: 38%
inhibition [15]: 41%
inhibition [16]: 3%
inhibition [17]: 42%
inhibition [18]: 36%
inhibition ([8]; 10 nM, in the assay text read “10 nM” for “100 nM”): 27%
IC50 [1]: 6 nM
inhibition [19]: 14%
inhibition [20]: 55%
inhibition [21]: 54%
inhibition [22]: 38%
inhibition [23]: 49%
IC50 [13]: 1000 nM
inhibition [24]: 32%

Further lines, results first:

IC50 [1]: 200 nM
Compound: CC(C)=CCC/C(C)=C/CC/C(C)=C/CC1C(=O)N(Cc2ccccc2)C(=O)N1Cc1cncn1Cc1ccc(C#N)cc1 (stereo not drawn)

inhibition [2]: 9%
inhibition ([2]; in the assay text read “1 uM FPP” for “5 uM FPP”): 72%
inhibition [3]: 33%
inhibition [4]: 38%
inhibition [5]: 10%
inhibition [6]: 9%
inhibition [7]: 37%
inhibition [8]: 34%
inhibition [9]: 43%
IC50 [1]: 83 nM
inhibition [10]: 41%
inhibition [11]: 80%
inhibition [12]: 42%
IC50 [13]: > 10000 nM
Compound: CC(C)=CCC/C(C)=C/CC/C(C)=C/CC(C(=O)N[C@@H](Cc1ccccc1)C(=O)O)P(=O)(O)O (stereo partly drawn)

IC50 [1]: 40 nM
IC50 [13]: > 10000 nM
Compound: CC(C)=CCC/C(C)=C/CC/C(C)=C/CC(C(=O)NCc1ccccc1)N(Cc1cncn1Cc1ccc(C#N)cc1)S(=O)(=O)c1ccccc1 (stereo not drawn)

IC50 [1]: > 10000 nM
Compound: CC(C)=CCC/C(C)=C/CC/C(C)=C/CC(NCc1cncn1C)C(=O)NCc1ccccc1 (stereo not drawn)
